14 molecules from ChEMBL document CHEMBL1687872, “Synthesis, molecular docking and binding studies of selective serotonin transporter inhibitors” (Eur J Med Chem, 2011) can be followed below.

The species entered for assay [1] is Oryctolagus cuniculus. Kind of assay: Ratio of Ki for DAT in rabbit striatal membrane to Ki for SERT in rabbit cortical membrane. In kind it is cell membranes. The gist of the method: (§1)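 Ratio of the radioligand-binding Ki values from rabbit membranes: DAT ([3H]WIN 35,428, striatum) or NET ([3H]nisoxetine, cortex) Ki divided by SERT ([3H]paroxetine, cortex) Ki.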

Assay [2] in a line: Displacement of [3H]-paroxetine from SERT in rabbit cortical membrane. The format is cell membranes, Oryctolagus cuniculus. Summed up: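 Competition against [3H]paroxetine (Kd 56.00 pM) on rabbit frontal cortex membranes, in duplicate, at least seven test concentrations from ethanol stocks diluted in Tris-HCl saline buffer; filtration and scintillation counting; Ki calculated by Cheng-Prusoff, mean ± s.e.m. of three independent experiments.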
For orientation: Displacement assays read how much labelled ligand stays bound in the presence of the test substance.

Assay [3] can be described thus: Displacement of [3H]-Nisoxetine from NET in rabbit cortical membrane. In kind it is cell membranes, Oryctolagus cuniculus.
The species entered for assay [4] is Oryctolagus cuniculus. Kind of assay: Ratio of Ki for NET in rabbit cortical membrane to Ki for SERT in rabbit cortical membrane. The format is cell membranes. Summed up:
as §1

The nature of assay [5]: Displacement of [3H]-WIN 35,428 from DAT in rabbit striatal membrane. The format is cell membranes, Oryctolagus cuniculus, Striatum. The gist of the method:
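Rabbit striatal membranes (0.2 mg protein) in 50 mM Tris-HCl pH 7.4, 120 mM NaCl, 5 mM KCl with 0.5–2 nM [3H]WIN 35,428 (Kd 6.1 nM), 2 h at 4 °C; dopamine defines nonspecific binding; filtration over polyethylenimine-soaked GF/C filters, scintillation counting; ≥7 concentrations; Ki via Cheng-Prusoff, mean ± s.e.m. of three experiments in duplicate.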

pKi: −log10 of the molar value.

By pKi is commonly meant the negative decadic logarithm of the Ki, by convention in mol/L. The low end stands for a large Ki, the high end for a small Ki. Regarding `CNCC[C@@H](Oc1ccc(C(F)(F)F)cc1)c1ccccc1` [R-FLUOXETINE], the Ratio Ki was 670 in assay [1] and 105 in assay [4]. Also, the negative logarithm of the Ki (pKi) in assay [2] was 8.24; in assay [3] it was 6.22; in assay [5], 5.40.
`FC(F)(F)c1ccc(C2CCNC/C2=N/OCc2ccccc2Cl)cc1` (racemic): the Ratio Ki is greater than 9000 in assay [1] and 972 in assay [4]. The results for the pKi in assay [2], in assay [3] and in assay [5] were 7.99, 5.00 and less than 4.00, respectively.
As to `Fc1ccc([C@@H]2CCNC[C@H]2COc2ccc3c(c2)OCO3)cc1` [PAROXETINE], the Ratio Ki is 2480 in assay [1] and 258 in assay [4]. Also, the results for the negative logarithm of the Ki (pKi) in assay [2], in assay [3] and in assay [5] were 9.51, 7.10 and 6.11, respectively.
As for `FC(F)(F)c1ccc(C2CCNC/C2=N\OCc2ccccc2Cl)cc1` (racemic), the Ratio Ki in assay [1] turned out to be 43. Also, the figures for the pKi in assay [2] and in assay [5] were 7.02 and 5.38, respectively.
On the same counts, the results for `Fc1ccc(C2CCNC/C2=N\OCc2ccc(C(F)(F)F)cc2)cc1` (racemic) are 45, 6.86 and 5.21.
On the same counts, the results for `Fc1ccc(CO/N=C2\CNCCC2c2ccc(F)cc2)cc1` (racemic) are 10, 6.51 and 5.50.
With `Fc1ccc(C2CCNC/C2=N\OCc2ccccc2Cl)cc1` (racemic), in assay [1], the Ratio Ki was 47. For the same molecule, the pKi in assay [2] is 7.09; in assay [5], 5.42.
With `Fc1ccc(CO/N=C2/CNCCC2c2ccc(C(F)(F)F)cc2)cc1` (configuration not stated), the results for the Ratio Ki in assay [1] and in assay [4] were greater than 1000 and 96, respectively. Besides, the pKi in assay [2] is 7.01; in assay [3], 5.03; in assay [5], less than 4.00.
In the case of `Fc1ccc(CO/N=C2/CNCCC2c2ccc(F)cc2)cc1` (racemic), the Ratio Ki in assay [1] was found to be 329; in assay [4], 466. The pKi in assay [2] was 7.54; in assay [3], 4.87; in assay [5] it was 5.02.
In the case of `Fc1ccc(C2CCNC/C2=N/OCc2ccc(C(F)(F)F)cc2)cc1` (racemic), the results for the Ratio Ki in assay [1] and in assay [4] were greater than 1000 and 198, respectively. The pKi in assay [2] is 7.01; in assay [3], 4.71; in assay [5], less than 4.00.
Regarding `Fc1ccc(CO/N=C2\CNCCC2c2ccc(C(F)(F)F)cc2)cc1` (racemic), in assay [1], the Ratio Ki turned out to be 7. Besides, the pKi in assay [2] is 6.40; in assay [5] it was 5.55.
For the molecule `Fc1ccc(C2CCNC/C2=N/OCc2ccccc2Cl)cc1` (racemic), the Ratio Ki in assay [1] turned out to be 571; in assay [4], 496. Besides, the values for the pKi in assay [2], in assay [3] and in assay [5] were 7.65, 4.95 and 4.89, respectively.
For `CNCCC(Oc1ccccc1OC)c1ccccc1` (configuration not stated) [NISOXETINE], in assay [3], the pKi was 8.46.
In assay [5], `Fc1ccc(C(OCCN2CCN(CCCc3ccccc3)CC2)c2ccc(F)cc2)cc1` [VANOXERINE] gave a pKi of 8.82.
